Screens as filed in PubChem.
In the library only some 0.6% were active in any assay of this set; here they are far more common.
PMI activator: phosphomannose isomerase (human) activation; P34949; purified human PMI, coupled resazurin fluorescence, 20 min; active compounds read high; 1 = vehicle control, 0 substrate-free wells; activation factor at 20 µM; actives 0.005% (n = 190,000); AID 1214;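 active = activation factor of 2 or more at 20 µM, relative to plate controls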
Target sequence (P34949 whole entry, looked up): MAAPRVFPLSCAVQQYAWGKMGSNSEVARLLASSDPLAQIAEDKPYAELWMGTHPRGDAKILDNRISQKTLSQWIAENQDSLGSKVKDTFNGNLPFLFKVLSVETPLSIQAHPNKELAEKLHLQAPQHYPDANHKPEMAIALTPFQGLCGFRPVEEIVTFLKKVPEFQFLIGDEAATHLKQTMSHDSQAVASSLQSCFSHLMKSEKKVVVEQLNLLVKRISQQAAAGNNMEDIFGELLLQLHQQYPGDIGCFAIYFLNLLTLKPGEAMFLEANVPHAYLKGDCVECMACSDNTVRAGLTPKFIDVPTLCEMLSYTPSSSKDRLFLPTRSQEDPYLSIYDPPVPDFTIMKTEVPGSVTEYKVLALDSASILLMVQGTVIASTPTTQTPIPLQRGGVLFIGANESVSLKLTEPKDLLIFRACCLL
TNAP act hiacc: increases human TNAP activity under high phosphate acceptor concentration | purified TNAP, CDP-star luminescence, 1 M DEA, 30 min; active compounds read high; 0 = EDTA background, 1 = DMSO-only activity | activation factor at 20 µM | 200,000 tested, under 10 active | P05186;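 active = activation factor at least 2 at 20 µM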
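Assay system: human TNAP; Input: enzyme diluted 1/800 final; Reagent: CDP-star luminogenic substrate at 100 µM final; Timing: 30 min, room temperature; Signal: luminescence; Evaluation: TNAP activation factor scaled between EDTA and DMSO control wells.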
Rad51 HR inh: Rad51 (human) homologous recombination inhibition | Q06609 | hRad51 DNA strand exchange, fluorescence dequenching | inhibition, % at 10 µM | actives 0.085% (n = 200,000) | AID 1385;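 active = inhibition above 40% at the single screening dose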;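 also: 0% = DMSO control wells and 100% = blanks with heterologous ssDNA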
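Test system – preformed human Rad51 ssDNA filaments · Reagent – Donor/quencher-labelled 47-bp dsDNA substrate · Incubation – 37 °C 15-min filament assembly, 30-min compound preincubation, 15-min exchange · Signal – FRET fluorescence dequenching, excitation 485 nm, emission 520 nm · Read-out – percent inhibition from fluorescence, normalised to plate control and blank means · Benchmarks – plate control and blank wells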
TNAP inh hi DEA: TNAP (human) inhibition, high acceptor | P05186 | purified TNAP, CDP-star luminescence, 1 M DEA | inhibition, % at 20 µM | actives 0.03% (n = 200,000) | AID 1135;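 active = over 50% inhibition of tissue-nonspecific alkaline phosphatase at 20 µM in the single-dose screen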;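 also: plate controls were DMSO wells for no effect and EDTA-quenched wells as full inhibition for full effect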
PMI act hi M6P: increases human PMI activity with near-saturating mannose 6-phosphate | activation factor at 20 µM | coupled PMI enzyme assay, resazurin fluorescence, 20 min; active compounds read high; 1 = untreated enzyme, 0 = substrate-free blank | actives 0.34% (n = 190,000) | AID 1216 | P34949;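 active = activation factor of 2 or more at 20 µM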
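Test system: human phosphomannose isomerase with PGI, G6PDH, diaphorase coupling enzymes / Doses: 20 µM compound, 1% DMSO / Times: enzyme reaction with compound 20 min at room temperature / Measured by: Diaphorase-driven resazurin-to-resorufin fluorescence, excitation 544, emission 590 nm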
TNAP inh no acc: TNAP (human) inhibition, acceptor-free conditions | P05186 | purified TNAP, CDP-star luminescence, 30 min | inhibition, % at 20 µM | actives 0.26% (n = 200,000) | AID 1012;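 active = tissue-nonspecific alkaline phosphatase inhibition above about 50% at 20 µM in the single-dose screen, limit read from the data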;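 also: 0% = DMSO negative control and 100% = EDTA positive control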
An asterisk follows results filed as active; x = not tested or not shown.

SMILES	PMI activator	TNAP act hiacc	Rad51 HR inh	TNAP inh hi DEA	PMI act hi M6P	TNAP inh no acc
N#CC1=C(N)Oc2n[nH]c(-c3ccccc3)c2C1c1ccncc1 (stereo not drawn)	0.9	1	-0.6	-2.7	0.9	53.0*
Cn1cc(/C=N/Nc2ccccc2)c2ccccc21	1.6	1	-2.0	1.4	2.5*	-2.0
COc1ccc(-c2ccc(-c3nc4c(c(=O)[nH]c(=O)n4Cc4ccccc4)n3C)o2)c([N+](=O)[O-])c1	0.9	0.9	-3.4	7.8	0.6	-5.9
O=[N+]([O-])c1cccc(/C=N/NS(=O)(=O)c2ccccc2)c1	1.5	1	x	-1.7	1.1	-7.8
CNC(=O)c1ccc(-c2sc3nc(N4CCOCC4)c4c(c3c2N)CCCC4)o1	0.8	1.1	2.8	-8.8	0.4	-19.7
CCOC(=O)C1CCCN(Cc2cn[nH]c2-c2ccc(F)cc2F)C1 (stereo not drawn)	1	1.1	4.0	-5.2	1	42.3
CCOc1cccc(/C=N/NC(=O)c2cc(-c3cccn3C)n[nH]2)c1O	1	1	-3.8	-2.3	1.1	-170.2
NC(=O)NC(=O)COC(=O)c1cccc(S(=O)(=O)N2CCCCCC2)c1	x	x	45.9*	x	x	x
Cc1ccccc1NC(=O)NCC1CCCO1 (stereo not drawn)	0.9	1	42.4*	0.8	0.9	-5.6
COc1ccc(OCC(=O)N/N=C/c2ccc(N(C)C)cc2)cc1	0.9	1	19.6	-4.1	0.8	-7.7
c1ccc(-c2ccc(-c3[nH]ncc3CN3CCC(N4CCSCC4)CC3)cc2)cc1	1	1	3.1	-2.3	0.9	-8.7
COC(=O)c1cc(-c2ccccc2)n[nH]1	0.9	1	8.2	2.1	0.9	92.1*
O=c1sc(/C=N/Nc2ccccc2)c(Cl)n1Cc1ccccc1	1.4	1	-0.8	0.0	2.1*	-1.9
C/C(=N\Nc1nc(-c2ccccc2)cs1)c1cccs1	1.6	0.9	0.5	12.3	2.2*	-14.4
Cc1cc(NC(=O)CSc2nncn2-c2ccccc2)no1	1	1	-5.5	-3.3	1	-14.2
COc1ccc(-n2cnnc2SCC(=O)Nc2cc(C)on2)cc1	0.9	1	44.4*	3.4	0.9	-10.2
CCOC(=O)N1CCN(C(=O)CSc2nnc(-c3cc(OC)cc(OC)c3)o2)CC1	0.9	1	x	-3.3	0.9	-9.6
CCN(CC)c1ccc(N2C(=O)/C(=C/c3cccs3)SC2=S)cc1	0.9	0.9	-2.7	5.7	0.8	-0.2
CC(C)Cc1nn2c(N)c(/C=C3\C=Nc4ccccc43)c(=O)nc2s1	1	0.8	-10.0	17.3	1	83.1*
COc1ccc(NC2CC(=O)N(c3ccccc3)C2=O)cc1 (stereo not drawn)	1	1.1	3.6	-5.2	1.1	-16.3
Cc1ccccc1-c1cc2c(nn1)-c1ccccc1C2=O	2*	1	15.3	-0.1	2.5*	-6.2
O=C1C2C3C=CC(C3)C2C(=O)N1c1n[nH]c(-c2cccnc2)n1 (stereo not drawn)	0.8	1	3.2	-2.1	0.9	59.1*
COc1ccccc1-c1cc(C(=O)Nc2cc(C)n(Cc3ccc(Cl)cc3)n2)no1	1.1	1.1	3.0	-5.5	1	-11.7
C/C(=N\NC(=O)c1cccc(N/N=C(\C)c2cc(O)ccc2O)c1)c1cc(O)ccc1O	1.8	1	7.8	0.7	3*	75.9*
CN1c2ccsc2/C(=N/Nc2ccccc2)CS1(=O)=O	1.5	0.9	-3.1	6.4	2.1*	-2.4
SMILES	PMI activator	TNAP act hiacc	Rad51 HR inh	TNAP inh hi DEA	PMI act hi M6P	TNAP inh no acc
Nc1cc2nn(-c3ccccc3)nc2cc1Cl	0.3	1	34.3	4.6	0.4	-6.4
CC(Sc1ccc2nnc(-c3ccc(F)cc3)n2n1)C(=O)O (stereo not drawn)	1.3	1.1	x	-6.8	2.2*	-9.4
COCc1cc(C)nc2sc(C(=O)NCCO)c(-n3cccc3)c12	1.2	1	44.8*	0.9	1.1	-7.1
CC(=O)Nc1n[nH]c(-c2ccc(C)cc2)c1C	0.9	1.1	8.5	-6.3	1	85.1*
COC(=O)c1cc(-c2ccc(Cl)cc2)n[nH]1	1	1.1	-5.0	-6.2	0.8	87.0*
CCCc1cc(=O)n(-c2nc3ccccc3s2)[nH]1	x	x	17.7	x	x	x
CCOC(=O)c1ccc(OCc2nc(-c3cccs3)no2)cc1	0.9	1	0.3	-3.0	1	-9.0
O=C(O)c1ccccc1C(=O)NNc1ccc(Cl)cc1Cl	1.7	1	23.5	3.0	2.7*	-5.2
O=C(c1cccnc1)N1CCN(CCCc2ccccc2)CC1	1	1	-0.6	-1.7	1	-10.7
